In ChEMBL document CHEMBL4038321, “Design, Synthesis, and Pharmacokinetics of a Bone-Targeting Dual-Action Prodrug for the Treatment of Osteoporosis” (J Med Chem, 2017):

Key:
[1] = tested on: Bone; experiment: Drug uptake in Sprague-Dawley rat bone at 1.8 uCi, iv administered as bolus dose after 6 hrs; type: ADME, organism-based, Bone element; details: in vivo
Summary of the method: (§1)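 Female Sprague Dawley rats, about 13 weeks old, in five groups of three. Single IV tail-vein bolus of mixed 3H-conjugate (8.90 µCi/rat) and 14C-conjugate (1.77 µCi/rat), total dose 5.0 mg/kg. Vehicle was 10% Poloxamer 188, brought to pH 8.0 with NaHCO3, then diluted with an equal volume of PBS. Groups were killed at 6 h, 1, 7, 14 and 28 days. Tissues and femurs were incinerated in a biological oxidizer. Values are % of administered dose, with skeleton taken as 8% of body weight, averaged over three rats.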

[2] = tested on: Bone; experiment: Drug uptake in Sprague-Dawley rat bone at 1.8 uCi, iv administered as bolus dose after 1 day; type: ADME, organism-based, Bone element; details: in vivo, 24 h; summary of the method: as §1
[3] = tested on: Bone; experiment: Drug uptake in Sprague-Dawley rat bone at 1.8 uCi, iv administered as bolus dose after 7 days; type: ADME, organism-based, Bone element; details: in vivo, 168 h; summary of the method: as §1
[4] = tested on: Bone; experiment: Drug uptake in Sprague-Dawley rat bone at 1.8 uCi, iv administered as bolus dose after 14 days; type: ADME, organism-based, Bone element; details: in vivo, 336 h; summary of the method: as §1
[5] = tested on: Liver; experiment: Drug uptake in Sprague-Dawley rat liver at 1.8 uCi, iv administered as bolus dose after 6 hrs; type: ADME, organism-based; details: in vivo; summary of the method: as §1
[6] = tested on: Liver; experiment: Drug uptake in Sprague-Dawley rat liver at 1.8 uCi, iv administered as bolus dose after 1 day; type: ADME, organism-based; details: in vivo, 24 h; summary of the method: as §1
[7] = tested on: Liver; experiment: Drug uptake in Sprague-Dawley rat liver at 1.8 uCi, iv administered as bolus dose after 7 days; type: ADME, organism-based; details: in vivo, 168 h; summary of the method: as §1
[8] = tested on: Liver; experiment: Drug uptake in Sprague-Dawley rat liver at 1.8 uCi, iv administered as bolus dose after 14 days; type: ADME, organism-based; details: in vivo, 336 h; summary of the method: as §1
[9] = tested on: Spleen; experiment: Drug uptake in Sprague-Dawley rat spleen at 1.8 uCi, iv administered as bolus dose after 6 hrs; type: ADME, organism-based; details: in vivo; summary of the method: as §1
[10] = tested on: Spleen; experiment: Drug uptake in Sprague-Dawley rat spleen at 1.8 uCi, iv administered as bolus dose after 1 day; type: ADME, organism-based; details: in vivo, 24 h; summary of the method: as §1
[11] = tested on: Spleen; experiment: Drug uptake in Sprague-Dawley rat spleen at 1.8 uCi, iv administered as bolus dose after 7 days; type: ADME, organism-based; details: in vivo, 168 h
Summary of the method: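 Female Sprague Dawley rats, about 13 weeks old on arrival, in five groups of three. Single IV tail-vein bolus of mixed [3H]- and [14C]-labelled conjugate (8.90 and 1.77 µCi/rat), total 5.0 mg/kg. Vehicle was 10% Poloxamer 188 adjusted to pH 8.0 with NaHCO3, then diluted with an equal volume of PBS. Groups killed at 6 h, 1, 7, 14 and 28 days. Spleen radioactivity measured by oxidizer incineration and reported as percent of administered dose, averaged over three rats.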

[12] = tested on: Spleen; experiment: Drug uptake in Sprague-Dawley rat spleen at 1.8 uCi, iv administered as bolus dose after 14 days; type: ADME, organism-based; details: in vivo, 336 h; summary of the method: as §1
[13] = tested on: Kidney; experiment: Drug uptake in Sprague-Dawley rat kidney at 1.8 uCi, iv administered as bolus dose after 6 hrs; type: ADME, organism-based; details: in vivo; summary of the method: as §1
[14] = tested on: Kidney; experiment: Drug uptake in Sprague-Dawley rat kidney at 1.8 uCi, iv administered as bolus dose after 1 day; type: ADME, organism-based; details: in vivo, 24 h; summary of the method: as §1
[15] = tested on: Kidney; experiment: Drug uptake in Sprague-Dawley rat kidney at 1.8 uCi, iv administered as bolus dose after 7 days; type: ADME, organism-based; details: in vivo, 168 h; summary of the method: as §1
[16] = tested on: Kidney; experiment: Drug uptake in Sprague-Dawley rat kidney at 1.8 uCi, iv administered as bolus dose after 14 days; type: ADME, organism-based; details: in vivo, 336 h; summary of the method: as §1
[17] = tested on: Heart; experiment: Drug uptake in Sprague-Dawley rat heart at 1.8 uCi, iv administered as bolus dose after 6 hrs; type: ADME, organism-based; details: in vivo; summary of the method: as §1
[18] = tested on: Heart; experiment: Drug uptake in Sprague-Dawley rat heart at 1.8 uCi, iv administered as bolus dose after 1 day; type: ADME, organism-based; details: in vivo, 24 h; summary of the method: as §1
[19] = tested on: Brain; experiment: Drug uptake in Sprague-Dawley rat brain at 1.8 uCi, iv administered as bolus dose after 6 hrs; type: ADME, organism-based; details: in vivo; summary of the method: as §1
[20] = tested on: Brain; experiment: Drug uptake in Sprague-Dawley rat brain at 1.8 uCi, iv administered as bolus dose after 1 day; type: ADME, organism-based; details: in vivo, 24 h; summary of the method: as §1
[21] = tested on: Bone; experiment: Drug uptake in Sprague-Dawley rat bone at 1.8 uCi, iv administered as bolus dose after 28 days; type: ADME, organism-based, Bone element; details: in vivo, 672 h; summary of the method: as §1
[22] = tested on: Liver; experiment: Drug uptake in Sprague-Dawley rat liver at 1.8 uCi, iv administered as bolus dose after 28 days; type: ADME, organism-based; details: in vivo, 672 h; summary of the method: as §1
[23] = tested on: Spleen; experiment: Drug uptake in Sprague-Dawley rat spleen at 1.8 uCi, iv administered as bolus dose after 28 days; type: ADME, organism-based; details: in vivo, 672 h; summary of the method: as §1
[24] = tested on: Kidney; experiment: Drug uptake in Sprague-Dawley rat kidney at 1.8 uCi, iv administered as bolus dose after 28 days; type: ADME, organism-based; details: in vivo, 672 h; summary of the method: as §1
[25] = tested on: Rattus norvegicus; experiment: Toxicity in Sprague-Dawley rat assessed as behavioral change at 1.8 uCi, iv administered as bolus dose after 28 dyas; type: organism-based; details: in vivo
Summary of the method: (§2)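 Same dual-label study: female Sprague Dawley rats got one IV tail-vein bolus of [3H] (8.90 µCi) plus [14C] (1.77 µCi) conjugate, total 5.0 mg/kg, in Poloxamer 188/PBS vehicle at pH 8.0. Groups of three were sacrificed up to 28 days after dosing.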

[26] = tested on: Rattus norvegicus; experiment: Toxicity in Sprague-Dawley rat assessed as unusual reaction at 1.8 uCi, iv administered as bolus dose after 28 dyas; type: organism-based; details: in vivo; summary of the method: as §2

For `CCOC(=O)CCCCCCN1C(=O)CC[C@@H]1/C=C/[C@@H](OC(=O)Cc1ccc(COC(=O)N[C@@H](CC(C)C)C(=O)N[C@@H](CCCNC(=N)N)C(=O)Nc2ccc(CO[14C](=O)NCCCC(O)(P(=O)(O)O)P(=O)(O)O)cc2)cc1)C(F)(F)c1ccccc1`, the Drug uptake [1] was 5.52 %ID, the Drug uptake [2] was 4.63 %ID and the Drug uptake [3] was 3.51 %ID. It also gave a Drug uptake [4] of 2.52 %ID, a Drug uptake [5] of 7.03 %ID and a Drug uptake [6] of 2.5 %ID. For the same molecule, the Drug uptake [7] was 0.61 %ID, the Drug uptake [8] was 0.27 %ID and the Drug uptake [9] was 0.34 %ID. For the same molecule, the Drug uptake [10] was 0.23 %ID, the Drug uptake [11] was 0.086 %ID and the Drug uptake [12] was 0.05 %ID. The Drug uptake [13] was 0.11 %ID, the Drug uptake [14] was 0.047 %ID and the Drug uptake [15] was 0.02 %ID. For the same molecule, the Drug uptake [16] was 0.013 %ID, the Drug uptake [17] was 0.017 %ID and the Drug uptake [18] was 0.009 %ID. It also gave a Drug uptake [19] of 0.014 %ID, a Drug uptake [20] of 0.012 %ID and a Drug uptake [21] of 2.44 %ID. For the same molecule, the Drug uptake [22] was 0.1 %ID, the Drug uptake [23] was 0.039 %ID and the Drug uptake [24] was 0.0092 %ID. For the same molecule, the Activity [25] was “Non-Toxic” and the Activity [26] was “Non-Toxic”.
